Residues, ends and D or L forms follow the SMILES beside them.
Columns and labels:
Type in all cases: cell-based, human
[1] = tested on: ET-1 expression in Ang II-stimulated EA.hy926 cells; test: ET-1 expression by western blot; conditions: 24 h
In short: (§1)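 Ang II-stimulated EA.hy926 cells were lysed for 60 min in Tris/EDTA/NP-40 buffer with phosphatase and protease inhibitors, and protein was measured by BCA. Each lane took 40 µg protein on SDS-PAGE, transferred to nitrocellulose and blocked 2 h in 5% milk/TBS-T. Primary antibodies (1:1,000) were applied overnight at 4°C and secondaries at 1:3,000, with ECL detection and densitometry. Data are mean ± SD, at least 3 experiments.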

[2] = tested on: iNOS expression in Ang II-stimulated EA.hy926 cells; test: iNOS expression by western blot; conditions: 24 h
In short: as §1

[3] = tested on: p38 MAPK phosphorylation in EA.hy926 cells; test: Phosphorylation of p38 MAPK by western blot; conditions: 30 min
In short: as §1

[4] = tested on: intracellular ROS in Ang II-stimulated EA.hy926 cells; test: Intracellular ROS generation; conditions: Ang II alone (1 µM, 30 min), compared with the untreated cells
In short: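 Cells were seeded for 24 h, then pre-treated with test compound for 30 min. Ang II (1 µM) was added for a further 30 min at 37°C. Cells were loaded with 40 µM carboxy-DCFH-DA, and DCF fluorescence plus DAPI were imaged by fluorescence microscopy.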

[5] = tested on: JNK phosphorylation in EA.hy926 cells; test: Phosphorylation of JNK by western blot; conditions: 30 min
In short: as §1

[6] = tested on: ERK phosphorylation in EA.hy926 cells; test: Phosphorylation of ERK by western blot; conditions: 30 min
In short: as §1

[7] = tested on: NO production in Ang II-stimulated EA.hy926 cells; test: NO production; conditions: Ang II alone (1 µM, 24 h), compared with the untreated cells
In short: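 EA.hy926 cells were incubated with test compound and Ang II for 24 h. Nitrite in the medium was taken as the NO indicator. Medium was mixed 1:1 with Griess reagent (1% sulfanilamide, 0.1% naphthylethylenediamine dihydrochloride in 2.5% phosphoric acid) for 10 min at room temperature and read at 540 nm, with fresh medium as blank. Data are mean ± SD, at least 3 experiments.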

EA.hy926 cells = test: Cell viability by MTT assay; conditions: 62.5, 125 and 250 µM, up to 250 µM; presence or absence of Ang II (1 µM); 24 h
In short: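 EA.hy926 cells were grown in DMEM with 10% FBS, penicillin and streptomycin at 37°C in 5% CO2. Cells were treated with Ang II (1 µM) plus test compound (62.5, 125 or 250 µM) for 24 h at 37°C, then with MTT for 4 h. Plates were spun and formazan was dissolved in DMSO, read at 540 nm. Data are mean ± SD of at least 3 experiments, compared by unpaired t-test.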

## angiotensin II (DRVYIHPF; Angiotensin-2; UniProt P01019 25-32, looked up) [Ang II]
[1]
  ET-1 expression, Ang II alone: markedly increased
[2]
  iNOS expression, Ang II alone: markedly increased
[3]
  phosphorylated p38 MAPK, Ang II alone: elevated
[4]
  ROS fluorescence intensity, Ang II alone: increased markedly
[5]
  phosphorylated JNK, Ang II alone: elevated
[6]
  phosphorylated ERK, Ang II alone: elevated
[7]
  NO generation, Ang II alone: markedly induced NO generation

## CSCC[C@H](NC(=O)[C@@H](N)[C@@H](C)O)C(=O)N[C@@H](CCC(=O)O)C(=O)N1CCC[C@H]1C(=O)NCC(=O)N[C@@H](CCCCN)C(=O)N1CCC[C@H]1C(=O)O [purified peptide, Thr-Met-Glu-Pro-Gly-Lys-Pro] (H-TMEPGKP-OH)
EA.hy926 cells
  cytotoxic effect (MTT): No significant toxic effects

Reference: article PMC5403476 (International Journal of Molecular Medicine, 2017)
